# Experiments:
# Format in all cases: functional
# Staphylococcus aureus [1] = assay: Antibacterial activity against methicillin-resistant Staphylococcus aureus assessed as bacterial growth inhibition by broth microdilution method
# Outline: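 MIC read by micro broth dilution; values given in μg/mL.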
# Enterococcus faecalis = assay: Antibacterial activity against Enterococcus faecalis assessed as bacterial growth inhibition by broth microdilution method
# Outline: (§1)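 MIC values reported in µg/mL, determined by broth microdilution in microdilution plates.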
# Staphylococcus aureus [2] = assay: Antibacterial activity against Staphylococcus aureus assessed as bacterial growth inhibition by broth microdilution method; outline: as §1
# Staphylococcus aureus [3] = assay: Antibacterial activity against Staphylococcus aureus ATCC 25923 assessed as bacterial growth inhibition by broth microdilution method; outline: as §1
# Staphylococcus aureus [4] = assay: Antibacterial activity against Staphylococcus aureus ATCC 29213 assessed as bacterial growth inhibition by broth microdilution method; outline: as §1
# Klebsiella pneumoniae = assay: Antibacterial activity against Klebsiella pneumonia assessed as bacterial growth inhibition by broth microdilution method; outline: as §1
# Pseudomonas aeruginosa [5] = assay: Antibacterial activity against Pseudomonas aeruginosa ATCC 27853 assessed as bacterial growth inhibition by broth microdilution method; outline: as §1
# Pseudomonas aeruginosa [6] = assay: Antibacterial activity against Pseudomonas aeruginosa assessed as bacterial growth inhibition by broth microdilution method; outline: as §1
# Acinetobacter baumannii = assay: Antibacterial activity against Acinetobacter baumannii assessed as bacterial growth inhibition by broth microdilution method; outline: as §1
# Escherichia coli [7] = assay: Antibacterial activity against Escherichia coli assessed as bacterial growth inhibition by broth microdilution method; outline: as §1
# Escherichia coli [8] = assay: Antibacterial activity against Escherichia coli ATCC 25922 assessed as bacterial growth inhibition by broth microdilution method; outline: as §1
SMILES,MIC (Staphylococcus aureus [1]),MIC (Enterococcus faecalis),MIC (Staphylococcus aureus [2]),MIC (Staphylococcus aureus [3]),MIC (Staphylococcus aureus [4]),MIC (Klebsiella pneumoniae),MIC (Pseudomonas aeruginosa [5]),MIC (Pseudomonas aeruginosa [6]),MIC (Acinetobacter baumannii),MIC (Escherichia coli [7]),MIC (Escherichia coli [8])
CC(=O)Nc1ccc(S(=O)(=O)CC(CO)n2cc(I)nc2C)cc1 (configuration not stated),64 µg/mL,256 µg/mL,64 µg/mL,64 µg/mL,64 µg/mL,256 µg/mL,32 µg/mL,256 µg/mL,64 µg/mL,64 µg/mL,32 µg/mL
Cc1nccn1C(CO)CS(=O)(=O)c1ccc(N)cc1 (configuration not stated),16 µg/mL,8 µg/mL,128 µg/mL,64 µg/mL,64 µg/mL,128 µg/mL,64 µg/mL,128 µg/mL,16 µg/mL,128 µg/mL,32 µg/mL
CCc1nccn1C(CO)CS(=O)(=O)c1ccc(NC(C)=O)cc1 (configuration not stated),32 µg/mL,32 µg/mL,64 µg/mL,64 µg/mL,16 µg/mL,128 µg/mL,64 µg/mL,256 µg/mL,16 µg/mL,64 µg/mL,32 µg/mL
Nc1ccc(S(=O)(=O)CC(CO)n2ccnc2)cc1 (configuration not stated),16 µg/mL,32 µg/mL,32 µg/mL,64 µg/mL,64 µg/mL,128 µg/mL,64 µg/mL,256 µg/mL,128 µg/mL,128 µg/mL,64 µg/mL
Cc1nc(I)cn1C(CO)CS(=O)(=O)c1ccc(N)cc1 (configuration not stated),32 µg/mL,64 µg/mL,64 µg/mL,64 µg/mL,64 µg/mL,64 µg/mL,32 µg/mL,128 µg/mL,32 µg/mL,128 µg/mL,32 µg/mL
CC(=O)Nc1ccc(S(=O)(=O)CC(CO)n2cnc(Br)c2)cc1 (configuration not stated),8 µg/mL,8 µg/mL,64 µg/mL,64 µg/mL,32 µg/mL,256 µg/mL,32 µg/mL,256 µg/mL,64 µg/mL,64 µg/mL,32 µg/mL
CC(C)c1nccn1C(CO)CS(=O)(=O)c1ccc(N)cc1 (configuration not stated),16 µg/mL,8 µg/mL,128 µg/mL,32 µg/mL,64 µg/mL,64 µg/mL,64 µg/mL,256 µg/mL,32 µg/mL,128 µg/mL,64 µg/mL
CCc1nccn1C(CO)CS(=O)(=O)c1ccc(N)cc1 (configuration not stated),16 µg/mL,16 µg/mL,64 µg/mL,64 µg/mL,64 µg/mL,128 µg/mL,32 µg/mL,256 µg/mL,64 µg/mL,64 µg/mL,32 µg/mL
CCCc1nccn1C(CO)CS(=O)(=O)c1ccc(NC(C)=O)cc1 (configuration not stated),32 µg/mL,16 µg/mL,32 µg/mL,64 µg/mL,32 µg/mL,128 µg/mL,32 µg/mL,256 µg/mL,32 µg/mL,64 µg/mL,64 µg/mL
CCc1nc(I)cn1C(CO)CS(=O)(=O)c1ccc(N)cc1 (configuration not stated),16 µg/mL,64 µg/mL,64 µg/mL,64 µg/mL,64 µg/mL,256 µg/mL,32 µg/mL,256 µg/mL,64 µg/mL,64 µg/mL,32 µg/mL
Nc1ccc(S(=O)(=O)CC(CO)n2cnc(Br)c2)cc1 (configuration not stated),16 µg/mL,64 µg/mL,64 µg/mL,64 µg/mL,64 µg/mL,256 µg/mL,32 µg/mL,256 µg/mL,64 µg/mL,64 µg/mL,32 µg/mL
Nc1ccc(S(=O)(=O)CC(CO)n2cnc(I)c2)cc1 (configuration not stated),64 µg/mL,256 µg/mL,64 µg/mL,64 µg/mL,64 µg/mL,256 µg/mL,32 µg/mL,256 µg/mL,64 µg/mL,64 µg/mL,32 µg/mL

# — ChEMBL document CHEMBL4819149, “A facile reaction to access novel structural sulfonyl-hybridized imidazolyl ethanols as potential DNA-targeting antibacterial agents” (Bioorg Med Chem Lett, 2021)
